Measured values from ChEMBL document CHEMBL1139399, “Synthesis and biological evaluation of glucuronide prodrugs of the histone deacetylase inhibitor CI-994 for application in selective cancer chemotherapy” (Bioorg Med Chem, 2008).
In brackets after ≈: the same amount, converted by molar mass. Activity calls are given as the source filed them. No cut-off for these calls is given here.

Columns and labels:
[1] = Aqueous solubility in phosphate buffer at pH 7; type: physicochemical
Method in brief: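 Solubility in 0.02 M phosphate buffer, pH 7; sample filtered through 0.45 µm filter, diluted in HPLC phase and quantified by HPLC (UV) against a calibration curve of 0.1–0.025 mg/mL prepared from a DMSO stock diluted in the same buffer.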

[2] = Stability in 0.02M phosphate buffer at pH 2.1 after 72 hrs; type: physicochemical; settings: pH 2.1, 72 h
Method in brief: (§1)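 Compounds held in 0.02 M phosphate buffer (pH 2.1 or pH 7 as per line) at 37 °C for 72 h; degradation followed by HPLC with UV detection.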

NCI-H661 [3] = assay: Antiproliferative activity against human NCI-H661 cells after 48 hrs; type: functional, cell-based
Method in brief: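 NCI-H661 NSCLC cells grown in RPMI 1640 + 10% FCS, 37 °C, 5% CO2; 4 × 10^3 cells/well seeded, grown 24 h, then exposed to compound for 48 h without β-glucuronidase. XTT labeling mixture added, further 4 h at 37 °C, absorbance read at 480 nm. Three experiments in triplicate; standard deviation shown.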

NCI-H661 [4] = assay: Antiproliferative activity against human NCI-H661 cells after 48 hrs in presence of beta-glucuronidase; type: functional, cell-based; settings: NCI-H661, 48 h
Method in brief: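 NCI-H661 cells in RPMI 1640 + 10% FCS (37 °C, 5% CO2); E. coli β-glucuronidase added to culture medium at 40 U/ml. 4 × 10^3 cells/well plated 24 h before compound, 48 h treatment, then XTT added and 4 h further incubation at 37 °C; absorbance at 480 nm. Three experiments in triplicate, standard deviation shown.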

[5] = molecular target: Histone deacetylase (Homo sapiens) (UniProt Q13547+O15379+Q9UBN7+Q92769+Q9UQL6+Q8WUI4+Q9BY41+Q96DB2+P56524+Q9UKV0+Q969S8); assay: Inhibition of HDAC in human NCI-H661 cells assessed as histone H4 acetylation after 6 hrs in presence of beta-glucuronidase by Western blot analysis; type: cell-based
Method in brief: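 NCI-H661 cells (5 × 10^5) exposed 6 h with β-glucuronidase (40 U/ml) in medium; compounds at 100 µM, TSA control 100 nM, DMSO 0.1%. Laemmli buffer lysis, sonication, SDS–PAGE; blots probed with rabbit polyclonal anti-acetyl-histone H4 (1/500), α-tubulin loading control (1/2000), HRP secondaries (1/5000), ECL detection.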

[6] = Stability in 0.02M phosphate buffer at pH 7 after 72 hrs; type: physicochemical; settings: pH 7, 72 h; method in brief: as §1
[7] = Stability in cell culture medium in presence of 10% foetal calf serum; type: ADME; settings: cattle
Method in brief: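 Incubation in cell culture medium supplemented with 10% foetal calf serum at 37 °C; solution monitored by HPLC (UV detection) over 72 h.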

solubility [1]	Stability [2]	IC50 (NCI-H661 [4])	Activity [5]	Stability [6]	Stability [7]	IC50 (NCI-H661 [3]; NCI-H661, 48 h)	Compound	Activity (NCI-H661 [3])
1000 µg/mL (≈ 2040 µM)	Stable	20 µM	Active	Stable	Stable	–	CC(=O)Nc1ccc(C(=O)Nc2ccccc2NC(=O)O[C@@H]2O[C@H](C(=O)O)[C@@H](O)[C@H](O)[C@H]2O)cc1	inactive
1000 µg/mL (≈ 1560 µM)	Stable	20 µM	Active	Stable	Stable	–	CC(=O)Nc1ccc(C(=O)Nc2ccccc2NC(=O)OCc2ccc(O[C@@H]3O[C@H](C(=O)O)[C@@H](O)[C@H](O)[C@H]3O)c([N+](=O)[O-])c2)cc1	inactive
80 µg/mL (≈ 297 µM)	–	–	–	–	–	20 µM	CC(=O)Nc1ccc(C(=O)Nc2ccccc2N)cc1 [TACEDINALINE]	–
